Legend:
Assay type in all cases: functional
A498 = test: Cytotoxicity against human A498 cells assessed as growth inhibition after at 30 ug/ml 48 hrs by SRB assay; settings: A498, 48 h
Summary of the method: (§1)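 Adherent cells were seeded at 5000–40 000 cells/well according to doubling time and preincubated 24 h at 37 °C in 5% CO2 and humidified air. Drug was diluted in complete medium with 50 µg/mL gentamicin and exposed for 48 h under the same conditions. Cells were fixed in situ with cold TCA (10% final, 60 min, 4 °C), stained with 0.4% SRB in 1% HOAc, solubilized in 10 mM Tris base, and read at 515 nm.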

NCI-H226 = test: Cytotoxicity against human NCI-H226 cells assessed as growth inhibition after at 30 ug/ml 48 hrs by SRB assay; settings: NCI-H226, 48 h; summary of the method: as §1
PC-3 = test: Cytotoxicity against human PC-3 cells assessed as growth inhibition after at 30 ug/ml 48 hrs by SRB assay; settings: PC-3, 48 h; summary of the method: as §1
A549 = test: Cytotoxicity against human A549 cells assessed as growth inhibition after at 30 ug/ml 48 hrs by SRB assay; settings: A549, 48 h; summary of the method: as §1

Row | Compound | inhibition at 30 µg/mL (A498) | inhibition at 30 µg/mL (NCI-H226) | inhibition at 30 µg/mL (PC-3) | inhibition at 30 µg/mL (A549)
1 | CC(=O)O[C@@]12CO[C@@H]1C[C@H](O)[C@@]1(C)C(=O)[C@H](O)C3=C(C)[C@@H](O)C[C@@](O)([C@@H](OC(=O)c4ccccc4)[C@H]21)C3(C)C | 27% | 5.7% | 1.6% | 12.2%
2 | CC(=O)O[C@H]1C(=O)[C@@]2(CO)[C@H]([C@H](OC(=O)c3ccccc3)[C@]3(O)C[C@H](O)C(C)=C1C3(C)C)[C@]1(OC(C)=O)CO[C@@H]1C[C@@H]2O | 26.7% | 44.6% | 47.7% | 0%
3 | CC(=O)O[C@@]12CO[C@@H]1C[C@H](O)[C@@]1(C)C(=O)C(=O)C3=C(C)[C@@H](O)C[C@@](O)([C@@H](OC(=O)c4ccccc4)[C@H]21)C3(C)C | 79.1% | 97.3% | 100% | 54.7%
4 | CC(=O)O[C@@]12CO[C@@H]1C[C@H](O)[C@@]1(CO)C(=O)[C@H](O)C3=C(C)[C@@H](O)C[C@@](O)([C@@H](OC(=O)c4ccccc4)[C@H]21)C3(C)C | 16.6% | 32% | 2.3% | 0%
5 | CC(=O)O[C@H]1C(=O)[C@@]2(CO)[C@H]([C@H](OC(=O)c3ccccc3)[C@]3(O)CC(=O)C(C)=C1C3(C)C)[C@]1(OC(C)=O)CO[C@@H]1C[C@@H]2O | 79.8% | 84.7% | 88.2% | 45.4%
6 | CC(=O)O[C@H]1C[C@H]2OC[C@@]2(OC(C)=O)[C@H]2[C@H](OC(=O)c3ccccc3)[C@]3(C(C)(C)O)C[C@H](O)C(C)=C3[C@@H](O)[C@H](OC(C)=O)[C@]12C | 21.7% | 19.9% | 1.9% | 27.1%
7 | CC(=O)O[C@@]12CO[C@@H]1C[C@H](O)[C@@]1(C)C(=O)[C@H](O)C3=C(C)C(=O)C[C@@](O)([C@@H](OC(=O)c4ccccc4)[C@H]21)C3(C)C | 29.7% | 49.2% | 65.3% | 43.9%
8 | CC(=O)O[C@H]1C(=O)[C@@]2(C)[C@H]([C@H](OC(=O)c3ccccc3)[C@]3(O)C[C@H](OC(=O)[C@H](O)[C@@H](NC(=O)c4ccccc4)c4ccccc4)C(C)=C1C3(C)C)[C@]1(OC(C)=O)CO[C@@H]1C[C@@H]2O [PACLITAXEL] | 98.2% | 71.2% | 91.7% | 79.7%
9 | CC(=O)OC[C@H]1[C@H]2[C@H](O)[C@]3(C(C)(C)O)C[C@H](O)C(C)=C3[C@@H](O)[C@H](OC(=O)c3ccccc3)[C@]2(C)[C@@H](OC(C)=O)C[C@@H]1OC(C)=O [TASUMATROL F] | 83% | 78.5% | 95% | 72.6%
10 | CC(=O)O[C@H]1C[C@H](OC(C)=O)[C@]2(C)[C@@H]3[C@H](OC[C@]13OC(=O)c1ccccc1)[C@]1(C(C)(C)O)C[C@H](O)C(C)=C1[C@@H](O)[C@@H]2OC(C)=O [TASUMATROL G] | 15.3% | 78.9% | 58.9% | 24.1%
11 | CC(=O)OC[C@]1(O)[C@@H](OC(C)=O)C[C@H](OC(C)=O)[C@]2(C)[C@@H]1[C@H](O)[C@]1(C(C)(C)O)C[C@H](O)C(C)=C1[C@@H](O)[C@@H]2OC(=O)c1ccccc1 [TASUMATROLS E] | 100% | 84.8% | 94.7% | 91.3%
12 | CC(=O)O[C@H]1C[C@H](OC(C)=O)[C@]2(C)[C@@H]([C@@H]1CO)[C@H](OC(C)=O)[C@]1(C(C)(C)O)C[C@H](O)C(C)=C1[C@@H](O)[C@@H]2OC(C)=O [TAXAYUNTIN G] | 21.2% | 29.3% | 1.4% | 0%
13 | C=C1[C@@H](O)C[C@H](OC(C)=O)[C@@]2(COC(=O)c3ccccc3)[C@@H](OC(C)=O)[C@H](OC(C)=O)[C@]3(O)[C@@]4(C)CO[C@]3(C)C(=O)C[C@H]4[C@@H](OC(C)=O)[C@H]12 [TAXININ M] | 24.3% | 11.1% | 0% | 14.6%
14 | CC(=O)O[C@@]12CO[C@@H]1C[C@H](O)[C@]1(C)[C@@H]2[C@H](OC(=O)c2ccccc2)[C@]23C[C@H](O)C(C)=C2[C@@]1(O)C(=O)OC3(C)C [WALLIFOLIOL] | 27.9% | 29.1% | 6.4% | 16.7%

— ChEMBL document CHEMBL1158686, “Three new taxane diterpenoids from Taxus sumatrana” (2005)
